Test results: ChEMBL document CHEMBL4028848, “Discovery of N-{4-[5-(4-Fluorophenyl)-3-methyl-2-methylsulfanyl-3H-imidazol-4-yl]-pyridin-2-yl}-acetamide (CBS-3595), a Dual p38α MAPK/PDE-4 Inhibitor with Activity against TNFα-Related Diseases” (J Med Chem, 2017)
Activity calls are given as the source filed them. The rule behind the calls is not given here.

Assays:
[1] = biological target: Mitogen-activated protein kinase 14 (Homo sapiens, UniProt Q16539); assay: Inhibition of p38alpha MAPK (unknown origin) at 1 uM relative to control
Mitogen-activated protein kinase 14, sequence (Q16539 whole entry): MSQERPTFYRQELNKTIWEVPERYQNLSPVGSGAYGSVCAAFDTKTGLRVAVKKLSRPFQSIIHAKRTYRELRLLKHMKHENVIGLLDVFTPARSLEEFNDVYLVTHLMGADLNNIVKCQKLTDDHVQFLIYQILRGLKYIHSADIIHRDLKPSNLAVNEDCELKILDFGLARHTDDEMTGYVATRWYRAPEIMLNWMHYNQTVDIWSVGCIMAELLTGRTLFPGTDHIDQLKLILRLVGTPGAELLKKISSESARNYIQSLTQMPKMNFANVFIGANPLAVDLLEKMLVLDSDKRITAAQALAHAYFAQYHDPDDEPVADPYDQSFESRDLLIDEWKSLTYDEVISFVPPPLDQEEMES

[2] = Apparent permeability in human Caco2 cells at 10 uM; type: ADME, cell-based; settings: Caco-2
[3] = test system: Rattus norvegicus; assay: In vivo inhibition of P38 MAPKalpha in Sprague-Dawley rat assessed as decrease in LPS-stimulated TNFalpha level in serum at 3 mg/kg, po pretreated for 1 hr followed by LPS addition measured after 2 hrs relative to control; type: functional
[4] = test system: Rattus norvegicus; assay: In vivo inhibition of P38 MAPKalpha in Lewis rat assessed as decrease in LPS-stimulated TNFalpha level in serum at 30 mg/kg pretreated for 1 hrs followed by LPS addition measured after 1.5 hrs post dose; type: functional, organism-based
[5] = species: Homo sapiens; assay: Inhibition of PDE4 in LPS-stimulated human whole blood assessed as decrease in leukotriene B4 level in plasma
[6] = test system: Rattus norvegicus; assay: In vivo inhibition of P38 MAPKalpha in Lewis rat assessed as decrease in LPS-stimulated TNFalpha level in serum at 30 mg/kg pretreated for 3 hrs followed by LPS addition measured after 1.5 hrs post dose; type: functional, organism-based
[7] = Fraction unbound in human plasma; type: ADME, cell-free
Method in brief: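 Plasma protein binding measured in human, Sprague–Dawley rat and Cynomolgus monkey plasma at 1, 10 and 30 μM compound. Reported as unbound fraction (%).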

[8] = test system: Rattus norvegicus; assay: In vivo inhibition of P38 MAPKalpha in Lewis rat assessed as decrease in LPS-stimulated TNFalpha level in serum at 10 mg/kg, po pretreated for 1 hr followed by LPS addition measured after 1.5 hrs post dose relative to control; type: functional
Method in brief: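 Lewis rats, n = 8/group: females dosed orally at 10 mg/kg at −1, −3 or −5 h relative to LPS challenge, plus one male group dosed at −1 h. Male and female vehicle controls were given at −1 h. Serum TNFα was measured after LPS and compared with vehicle.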

[9] = test system: Liver; assay: Drug level in rat liver microsomes treated with CBS-3595 at 10 to 100 uM; type: ADME, microsome
Method in brief: (§1)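 Test compound incubated at 10, 30 and 100 μM with liver microsomes from rat, Cynomolgus monkey or human, and metabolites monitored.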

[10] = test system: Liver; assay: Drug level in human liver microsomes treated with CBS-3595 at 10 to 100 uM; type: ADME, microsome; method in brief: as §1
[11] = Drug level in cynomolgus monkey liver microsomes treated with CBS-3595 at 10 to 100 uM; type: ADME, Macaca fascicularis, microsome; method in brief: as §1

CC(=O)Nc1cc(-c2c(-c3ccc(F)cc3)nc([S@+](C)[O-])n2C)ccn1
inhibition [1]: 11%

CC(C)NCC(O)COc1cccc2ccccc12 (centres undefined) [PROPRANOLOL]
Papp at 10 µM [2]: 71.1 ×10⁻⁶ cm/s

C[S+]([O-])c1ccc(-c2nc(-c3ccc(F)cc3)c(-c3ccncc3)[nH]2)cc1 (centres undefined) [SB-203580]
inhibition in vivo at 3 mg/kg [3]: 37%
inhibition [4]: Active
inhibition [5]: inactive
inhibition [6]: Active

O=C(Nc1c(Cl)c[n+]([O-])cc1Cl)c1ccc(OC(F)F)c(OCC2CC2)c1
fraction unbound [7]: 0.04

CCc1nc(-c2cccc(C)c2)c(-c2ccnc(NC(=O)c3ccccc3)c2)s1 [TAK-715]
inhibition in vivo at 10 mg/kg [8]: 6%

CC(=O)Nc1cc(-c2c(-c3ccc(F)cc3)nc(S(C)(=O)=O)n2C)ccn1
Drug metabolism [9]: Metabolite_Detected
Drug metabolism [10]: Metabolite_Detected
Drug metabolism [11]: Metabolite_Detected

Cn1c(S(C)(=O)=O)nc(-c2ccc(F)cc2)c1-c1ccnc(N)c1
Drug metabolism [9]: Metabolite_Detected
Drug metabolism [10]: Metabolite_Detected
Drug metabolism [11]: Metabolite_Detected
